# Experimental data taken from ChEMBL document CHEMBL3045731, “Facile synthesis and herbicidal evaluation of 4H-3,1-benzoxazin-4-ones and 3H-quinazolin-4-ones with 2-phenoxymethyl substituents” (Molecules, 2012).
# Tests used:
# Brassica napus [1] = assay: Herbicidal activity against Brassica napus (oilseed rape) assessed as inhibition of stalk growth at 1 mg/L after 5 days by petri dish culture method relative to control; assay type: functional; conditions: 120 h, read-out: GI
# In short: (§1)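 Test solutions were made in DMF, emulsified with Tween 80, and diluted with water, then added to Petri dishes lined with two filter papers. Twenty rape and twenty barnyard grass seeds were incubated 5 days at 23 ± 1 °C, 60 ± 5% humidity, 10 Klux, 12 h/day light. Mean length of 10 roots and 10 stems gave percent inhibition versus distilled-water controls.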
# Brassica napus [2] = assay: Herbicidal activity against Brassica napus (oilseed rape) assessed as inhibition of stalk growth at 10 mg/L after 5 days by petri dish culture method relative to control; assay type: functional; conditions: 120 h, read-out: GI; in short: as §1
# Echinochloa crus-galli [3] = assay: Herbicidal activity against Echinochloa crus-galli (barnyard grass) assessed as inhibition of stalk growth at 1 mg/L after 5 days by petri dish culture method relative to control; assay type: functional; conditions: 120 h, read-out: GI; in short: as §1
# Echinochloa crus-galli [4] = assay: Herbicidal activity against Echinochloa crus-galli (barnyard grass) assessed as inhibition of stalk growth at 10 mg/L after 5 days by petri dish culture method relative to control; assay type: functional; conditions: 120 h, read-out: GI; in short: as §1
# Brassica napus [5] = assay: Herbicidal activity against Brassica napus (oilseed rape) assessed as inhibition of root elongation after 5 days by petri dish culture method; assay type: functional, organism-based
# Brassica napus [6] = assay: Herbicidal activity against Brassica napus (oilseed rape) assessed as inhibition of root growth at 1 mg/L after 5 days by petri dish culture method relative to control; assay type: functional; conditions: 120 h, read-out: GI; in short: as §1
# Brassica napus [7] = assay: Herbicidal activity against Brassica napus (oilseed rape) assessed as inhibition of root growth at 10 mg/L after 5 days by petri dish culture method relative to control; assay type: functional; conditions: 120 h, read-out: GI; in short: as §1
# Echinochloa crus-galli [8] = assay: Herbicidal activity against Echinochloa crus-galli (barnyard grass) assessed as inhibition of root growth at 1 mg/L after 5 days by petri dish culture method relative to control; assay type: functional; conditions: 120 h, read-out: GI; in short: as §1
# Echinochloa crus-galli [9] = assay: Herbicidal activity against Echinochloa crus-galli (barnyard grass) assessed as inhibition of root growth at 10 mg/L after 5 days by petri dish culture method relative to control; assay type: functional; conditions: 120 h, read-out: GI; in short: as §1
compound,measurement,setting,value
COc1ccc(Cl)cc1Cl,inhibition of growth at 1 µg/mL,Brassica napus [1],89.1%
same,inhibition of growth at 10 µg/mL,Brassica napus [2],93.6%
same,inhibition of growth at 1 µg/mL,Echinochloa crus-galli [3],45.5%
same,inhibition of growth at 10 µg/mL,Echinochloa crus-galli [4],76.2%
same,IC50,Brassica napus [5],6.06 µmol
same,inhibition of growth at 1 µg/mL,Brassica napus [6],91%
same,inhibition of growth at 10 µg/mL,Brassica napus [7],100%
same,inhibition of growth at 1 µg/mL,Echinochloa crus-galli [8],67.3%
same,inhibition of growth at 10 µg/mL,Echinochloa crus-galli [9],99.1%
Nn1c(COc2ccc(Cl)cc2Cl)nc2ccccc2c1=O,IC50,Brassica napus [5],224.37 µmol
Nn1c(COc2ccc(Cl)cc2Cl)nc2c(Cl)cccc2c1=O,inhibition of growth at 1 µg/mL,Brassica napus [1],92.3%
same,inhibition of growth at 10 µg/mL,Brassica napus [2],95.7%
same,inhibition of growth at 1 µg/mL,Echinochloa crus-galli [3],-7.2%
same,inhibition of growth at 10 µg/mL,Echinochloa crus-galli [4],38.1%
same,IC50,Brassica napus [5],27.23 µmol
same,inhibition of growth at 1 µg/mL,Brassica napus [6],93.6%
same,inhibition of growth at 10 µg/mL,Brassica napus [7],98.2%
same,inhibition of growth at 1 µg/mL,Echinochloa crus-galli [8],24.3%
same,inhibition of growth at 10 µg/mL,Echinochloa crus-galli [9],68.5%
COc1cc2nc(COc3ccc(Cl)cc3Cl)n(N)c(=O)c2cc1OC,IC50,Brassica napus [5],167.59 µmol
Cn1c(COc2ccc(Cl)cc2)nc2cccc(Cl)c2c1=O,IC50,Brassica napus [5],201.13 µmol
Cn1c(COc2ccc(Cl)cc2Cl)nc2c(Cl)cccc2c1=O,inhibition of growth at 1 µg/mL,Brassica napus [1],-8.8%
same,inhibition of growth at 10 µg/mL,Brassica napus [2],-2.4%
same,inhibition of growth at 1 µg/mL,Echinochloa crus-galli [3],1.4%
same,inhibition of growth at 10 µg/mL,Echinochloa crus-galli [4],0%
same,inhibition of growth at 1 µg/mL,Brassica napus [6],32.3%
same,inhibition of growth at 10 µg/mL,Brassica napus [7],44.5%
same,inhibition of growth at 1 µg/mL,Echinochloa crus-galli [8],12.3%
same,inhibition of growth at 10 µg/mL,Echinochloa crus-galli [9],34.6%
O=c1oc(COc2ccc(Cl)cc2)nc2ccccc12,IC50,Brassica napus [5],30.37 µmol
O=c1oc(COc2ccc(Cl)cc2)nc2cccc(Cl)c12,IC50,Brassica napus [5],138.24 µmol
O=c1oc(COc2ccc(Cl)cc2)nc2ccc(Cl)cc12,IC50,Brassica napus [5],22.32 µmol
COc1cc2nc(COc3ccc(Cl)cc3)oc(=O)c2cc1OC,IC50,Brassica napus [5],80.14 µmol
O=c1oc(COc2ccc(Cl)cc2Cl)nc2ccccc12,IC50,Brassica napus [5],10.34 µmol
O=c1oc(COc2ccc(Cl)cc2Cl)nc2cccc(Cl)c12,IC50,Brassica napus [5],43.54 µmol
O=c1oc(COc2ccc(Cl)cc2Cl)nc2ccc(Cl)cc12,IC50,Brassica napus [5],10.73 µmol
O=c1oc(COc2ccc(Cl)cc2Cl)nc2cc(Cl)ccc12,IC50,Brassica napus [5],11.05 µmol
COc1cc2nc(COc3ccc(Cl)cc3Cl)oc(=O)c2cc1OC,IC50,Brassica napus [5],142.22 µmol
